The structures appear in SMILES notation. Calls of active or inactive are those of the source.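 The calls were made as follows, unless noted: active = GFP response above 150% of the DMSO level; inconclusive = fewer than 70 events counted for a yeast strain; inactive = the rest.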

Experiment [1] is described as follows: RPL19A-GFP modulators, yeast TOR pathway, confirmation, cell-based, S. cerevisiae, flow cytometry, cherry picks, mother/daughter gates (AID 2270;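 active = GFP response below 50% of the DMSO control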). The note with it: S. cerevisiae RPL19A-GFP strain, 3 h, at 10 µM, stronger effect = lower value, 100 = same GFP as DMSO wells. (In general: A flow cytometer gives signals particle by particle.)
Experiment [2] can be described thus: LAP4-GFP expression modulators in yeast, confirmation, cell-based, cherry picks, flow cytometry, mother/daughter gates (AID 2271;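 active = GFP response above 150% of the DMSO control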;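 also: ratio of sample to DMSO plate mean so 100% equals DMSO level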). The note with it: S. cerevisiae LAP4-GFP strain, 3 h, at 10 µM, stronger effect = higher value, 100 means same as DMSO control. A digest of the protocol:
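System: Alexa 633-stained baker's yeast GFP-fusion strain / Medium: synthetic complete (SC) yeast growth medium / Doses: compound at 10 µM, single point / Times: 3 h treatment at 30 °C with rotation / Detection: HT flow cytometry, GFP fluorescence channel / Benchmarks: DMSO-only negative wells, rapamycin 400 ng/mL positive wells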

The nature of experiment [3]: modulators of MEP2-GFP levels in yeast, confirmation, S. cerevisiae, flow cytometry GFP, cherry picks (AID 2272;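 active = GFP response above 150% of the DMSO control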;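 also: ratio of well signal to plate DMSO mean so 100% equals DMSO level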). As to conditions: S. cerevisiae MEP2-GFP strain, 3 h, at 10 µM, stronger effect = higher value.
Experiment [4] can be described thus: AGP1-GFP expression modulators, hit retest, confirmation, cell-based, flow cytometry, S. cerevisiae, cherry picks (AID 2273).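 Also: median GFP channel fluorescence over the whole cell population gate.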 As to conditions: S. cerevisiae AGP1-GFP strain, 3 h, at 10 µM.
Experiment [5] in a line: modulators of CIT2-GFP expression in yeast, confirmation, S. cerevisiae, GFP fusion, cherry picks, mother/daughter gates (AID 2274). The note with it: S. cerevisiae CIT2-GFP strain, flow cytometry, 3 h, at 10 µM, stronger effect = higher value.
Setting [6] is: measured here: daughter cell gate.
Where [7] appears, read: measured here: mother cell gate.
[8] abbreviates: measured here: daughter cell gate response.
The mark [9] stands for this setting: measured here: mother cell gate response.

For `Cc1ccc(S(=O)(=O)N(Cc2ccccc2)Cc2ccco2)cc1`, the GFP response vs DMSO in experiment [1] was 102% (inactive); in experiment [1] (setting [6]), 103%; in experiment [1] (setting [7]) it was 104%; in experiment [3], 97.8% (inactive). Further, the GFP response relative to DMSO in experiment [2] was 87.8% (inactive); in experiment [2] (setting [8]) it was 87.9%; in experiment [2] (setting [9]), 90.1%. For the same compound, the GFP response, % of DMSO was 97.8% (inactive) in experiment [4], 106% (inactive) in experiment [5], 105% in experiment [5] (setting [6]) and 104% in experiment [5] (setting [7]).
On to `CSC1=NC(=O)/C(=C/c2ccc(SC)cc2)S1`, for which the GFP response vs DMSO in experiment [1] was 95.1% (inactive); in experiment [1] (setting [6]) it was 78%; in experiment [1] (setting [7]) it was 92.5%; in experiment [3], 110% (inactive). For the same compound, the results for the GFP response relative to DMSO in experiment [2], in experiment [2] (setting [8]) and in experiment [2] (setting [9]) were 138% (inactive), 115% and 134%, respectively. Also, the GFP response, % of DMSO is 107% (inactive) in experiment [4], 75% (inactive) in experiment [5], 78.1% in experiment [5] (setting [6]) and 70.3% in experiment [5] (setting [7]).
In the case of `Cc1cccc(C)c1NC(=O)c1nc(S(=O)(=O)Cc2ccccc2)ncc1Cl`, the GFP response vs DMSO in experiment [1] was 97.1% (inactive); in experiment [1] (setting [6]) it was 96.4%; in experiment [1] (setting [7]), 95.8%; in experiment [3], 101% (inactive). For the same compound, the figures for the GFP response relative to DMSO in experiment [2], in experiment [2] (setting [8]) and in experiment [2] (setting [9]) were 102% (inactive), 101% and 101%, respectively. The GFP response, % of DMSO in experiment [4] was 102% (inactive); in experiment [5] it was 94.4% (inactive); in experiment [5] (setting [6]), 92.3%; in experiment [5] (setting [7]), 93.8%.
As to `COc1ccc(-c2sc(C(=O)c3ccc(Cl)cc3Cl)cc2CC(=O)O)cc1`, the GFP response vs DMSO in experiment [1] was 96% (inactive); in experiment [1] (setting [6]) it was 95.9%; in experiment [1] (setting [7]), 95.8%; in experiment [3] it was 122% (inactive). The GFP response relative to DMSO is 130% (inactive) in experiment [2], 127% in experiment [2] (setting [8]) and 131% in experiment [2] (setting [9]). Further, the GFP response, % of DMSO was 101% (inactive) in experiment [4], 104% (inactive) in experiment [5], 105% in experiment [5] (setting [6]) and 104% in experiment [5] (setting [7]).
As for `CCOc1cc(C(=O)N2CCN(c3ccc(C(C)=O)cc3)CC2)cc(OCC)c1OCC`, the GFP response vs DMSO is 91.8% (inactive) in experiment [1], 91.2% in experiment [1] (setting [6]), 89.8% in experiment [1] (setting [7]) and 109% (inactive) in experiment [3]. Moreover, the values for the GFP response relative to DMSO in experiment [2], in experiment [2] (setting [8]) and in experiment [2] (setting [9]) were 126% (inactive), 110% and 125%, respectively. The GFP response, % of DMSO is 104% (inactive) in experiment [4], 106% (inactive) in experiment [5], 105% in experiment [5] (setting [6]) and 105% in experiment [5] (setting [7]).
With `Cc1ccccc1C(=O)Nc1ccccc1`, the GFP response vs DMSO in experiment [1] is 96.4% (inactive); in experiment [1] (setting [6]), 94.9%; in experiment [1] (setting [7]), 97.4%; in experiment [3], 96.2% (inactive). The GFP response relative to DMSO was 96.7% (inactive) in experiment [2], 97.6% in experiment [2] (setting [8]) and 97.2% in experiment [2] (setting [9]). The GFP response, % of DMSO in experiment [4] is 100% (inactive); in experiment [5], 101% (inactive); in experiment [5] (setting [6]), 103%; in experiment [5] (setting [7]), 102%.
`O=C(OCC(=O)N1CCN(C(=O)c2ccco2)CC1)c1cc(-c2ccccc2)nc2ccccc12`: the GFP response vs DMSO in experiment [1] was 76.3% (inactive); in experiment [1] (setting [6]), 66.6%; in experiment [1] (setting [7]), 70.5%; in experiment [3] it was 130% (inactive). The GFP response relative to DMSO is 161% (active) in experiment [2], 117% in experiment [2] (setting [8]) and 153% in experiment [2] (setting [9]). The GFP response, % of DMSO in experiment [4] was 136% (inactive); in experiment [5], 134% (inactive); in experiment [5] (setting [6]), 114%; in experiment [5] (setting [7]), 130%.
As for `Cc1ccccc1NC(=O)CC1SC(=O)N(c2ccccc2)C1=O` (centres undefined), the GFP response vs DMSO in experiment [1] is 94.9% (inactive); in experiment [1] (setting [6]) it was 97.3%; in experiment [1] (setting [7]) it was 91%; in experiment [3], 112% (inactive). Further, the GFP response relative to DMSO in experiment [2] is 131% (inactive); in experiment [2] (setting [8]), 127%; in experiment [2] (setting [9]), 133%. Further, the GFP response, % of DMSO in experiment [4] is 104% (inactive); in experiment [5] it was 104% (inactive); in experiment [5] (setting [6]), 108%; in experiment [5] (setting [7]), 94.9%.
On to `COC(=O)CCS(=O)(=O)c1nc(-c2ccccc2)cc(C(F)(F)F)n1`, for which the GFP response vs DMSO in experiment [1] is 100% (inactive); in experiment [1] (setting [6]), 102%; in experiment [1] (setting [7]), 95.8%; in experiment [3] it was 136% (inactive). The results for the GFP response relative to DMSO in experiment [2], in experiment [2] (setting [8]) and in experiment [2] (setting [9]) were 168% (active), 161% and 170%, respectively. Further, the GFP response, % of DMSO is 130% (inactive) in experiment [4], 102% (inactive) in experiment [5], 110% in experiment [5] (setting [6]) and 93.7% in experiment [5] (setting [7]).

The record behind these values is PubChem BioAssay.
